Laboratory results as given in the RNAGym collection of RNA variant scans (doi:10.1126/science.aae0568).
Fewer inactive variants are shown than the library holds.

B1: tRNA (parent)
chain: GUUCCGUUGGCGUAAUGGUAACGCGUCUCCCUCCUAAGGAGAAGACUGCGGGUUCGAGUCCCGUACGGAACG

Variants of: B1
Test: yeast fitness relative to wild type (ratio to wild type); higher = fitter; tRNA-Arg(CCU), competitive growth, 37 C, YPD
In short: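 The tRNA-Arg(CCU) gene variants were made by chemical synthesis with a 3% per-site mutation rate at 69 sites and inserted at the native genomic locus of Saccharomyces cerevisiae. After pooling, the strains were competed in YPD at 37°C for 24 hours in six parallel replicates. Gene amplicons from the start population and each end population were read by 100-nucleotide paired-end sequencing, and Darwinian fitness relative to wild type was taken from genotype frequency changes. Genotypes needed ≥ 100 starting reads, and estimates < 0.5 were set to 0.5.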

Row | Variant | yeast fitness
1 | C4U C30A C61A A70U | 0.536
2 | C4U G17C C49A | 0.55
3 | C4U G12C A20G U47A C49U A57U C61A G68A | ≤ 0.5
4 | C4U A20G C61A | 0.512
5 | C4U G12C U26G C55U A69C | 0.504
6 | C4G U19C C24U | 0.619
7 | C4U C5G G41A U59C | ≤ 0.5
8 | C4U U26G | 0.912
9 | C4U A43G G68C | 0.553
10 | C4U C24U | 0.944
11 | C4U C24G | 0.591
12 | C4U C33U G50C | ≤ 0.5
13 | C4U G10A A15C A57C C66G | ≤ 0.5
14 | C4U G9C C29G C34G C60G | ≤ 0.5
15 | C4U C11U U26G U28C A37G G41A C49G | ≤ 0.5
16 | C4G U7C C22U C27A U59G | ≤ 0.5
17 | C4G U16A G63A | 0.534
18 | C4U G10A A43U C55G G56A | ≤ 0.5
19 | C4U A42G G58A | 0.717
20 | C4U A21G C46A G68U | 0.574
21 | C4U C29U C31A C55U A57C | ≤ 0.5

Row | Variant | yeast fitness
22 | C4U U26C A36C A37G U64A A70C | ≤ 0.5
23 | C4U U32A | 0.712
24 | C4U C11A G12A U28C G44C | ≤ 0.5
25 | C4U C27U G39C U47A | ≤ 0.5
26 | C4G U13A U54A | ≤ 0.5
27 | C4U G10A C11G A20G C27G A65G | ≤ 0.5
28 | C4U A42C C61G A65U | 0.62
29 | C4U A21G C46A | 0.899
30 | C4G U7G C29A A65C | ≤ 0.5
31 | C4U G10A U28A A70U | ≤ 0.5
32 | C4U C31U | 0.966
33 | C4U C31G C46U | 0.921
34 | C5A A14G C31A C55A C61A G63A | 0.536
35 | C4U G6A C34A A70C | ≤ 0.5
36 | C4U A15C C30G G56A A69C A70G | ≤ 0.5
37 | C4G U7G G12C A20U A70U | ≤ 0.5
38 | C4U C11G U16C C34A C60U A69G | ≤ 0.5
39 | C4U C11G C29A U54A U59G | ≤ 0.5
40 | C4U G39U | 0.834
41 | C4U C11G C29A U54A A57U | ≤ 0.5
42 | C4U C24U U54A | ≤ 0.5

Row | Variant | yeast fitness
43 | C4G U8G C24A C31G G50A | 0.594
44 | C4U A15C C34A G63C | ≤ 0.5
45 | C4U U28A A57C C61A | ≤ 0.5
46 | C4U G6A C29G G41A C60A | ≤ 0.5
47 | C4U C5G A40G G51C U59A C61A A69U | ≤ 0.5
48 | C4U G10C A14C C27G | 0.546
49 | C4U C5G C29G C31G A37C C66A | 0.66
50 | C4U A15U U16A G23C A57U A69U | ≤ 0.5
51 | C4G U8C G48C | 0.568
52 | C4U A21G C31G C34G | 0.596
53 | C5A A14U A15C C24G U26A | 0.78
54 | C4U U13C C33U A65G | 0.617
55 | C4U U19A G44C U53G | ≤ 0.5
56 | C4U G23C C30G | ≤ 0.5
57 | C4U C11U G23C A37U G44A | ≤ 0.5
58 | C4G U35G A42C C66U | ≤ 0.5
59 | C4U G10C U47C U59A A69U | ≤ 0.5
60 | C4U A57U C61U | 0.605
61 | C4G U19G A43U | ≤ 0.5
62 | C4U A42G U47C G58A | ≤ 0.5
63 | C4U C30G A36U C66A | ≤ 0.5

Row | Variant | yeast fitness
64 | C4U G6A C34U | ≤ 0.5
65 | C4U G9A C22G A42U G56A | ≤ 0.5
66 | C4U A37C G41C | 0.577
67 | C4U G12A | 1.11
68 | C4U A45U G68C | 0.7
69 | C4U G12A A20G C22U | 0.532
70 | C4U C24G U26A U28G U32A | ≤ 0.5
71 | C4G G52C | 0.655
72 | C4U C31U A37C | 0.532
73 | C4U A14G A21G C49U | 0.677
74 | C4G U8C A37U A42C C66G | ≤ 0.5
75 | C4U C11A A37C G67C | ≤ 0.5
76 | C4U C11U C22G C61A | ≤ 0.5
77 | C4U C30A C62U | 0.792
78 | C4G U7G A36C | ≤ 0.5
79 | C4U A21G C46A C62U | 0.691
80 | C4U A42C A43C C49U A70C | ≤ 0.5
81 | C4G U13A | 0.874
82 | C4G U7G A20G A65U | ≤ 0.5
83 | C4U A42C A45G C66A A69U | ≤ 0.5
84 | C4G U16A A21C C24G A37U C55U | ≤ 0.5
